Laboratory results from ChEMBL document CHEMBL3352213, “Development of dual targeting inhibitors against aggregations of amyloid-β and tau protein” (Eur J Med Chem, 2014).
pIC50: −log10 of the molar value.

Legend:
[1] = target: T1, Amyloid-beta precursor protein (Homo sapiens, UniProt P05067); assay: Inhibition of amyloid beta (1-42) aggregation (unknown origin) after 24 hrs by thioflavin T fluorescence method
[2] = target: T2, Microtubule-associated protein tau (Homo sapiens, UniProt P10636); assay: Inhibition of His-tagged human brain tau 3R MBD aggregation at 10 uM after 16 hrs by thioflavin T fluorescence method
Method in brief: (§1)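 His-tagged 3R MBD tau expressed in E. coli BL21(DE3), purified by Ni-chelate chromatography, dialysed against ammonium acetate and freeze-dried. Tau 10 μM plus heparin 10 μM in 50 mM Tris–HCl pH 7.6 with compound (0.1–10 μM, DMSO), incubated 37 °C 16 h in the dark. Background fluorescence read first, then 10 μM ThT added; ThT fluorescence at ex 440/em 486 nm.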

[3] = target: T2, Microtubule-associated protein tau; assay: Inhibition of His-tagged human brain tau 3R MBD aggregation after 16 hrs by thioflavin T fluorescence method
[4] = target: T1, Amyloid-beta precursor protein; assay: Inhibition of amyloid beta (1-42) aggregation (unknown origin) at 10 uM after 24 hrs by thioflavin T fluorescence method
[5] = target: T2, Microtubule-associated protein tau; assay: Inhibition of His-tagged human brain tau 3R MBD aggregation at 1 uM after 16 hrs by thioflavin T fluorescence method; method in brief: as §1
[6] = target: T1, Amyloid-beta precursor protein; assay: Inhibition of amyloid beta (1-42) aggregation (unknown origin) at 1 uM after 24 hrs by thioflavin T fluorescence method

T2 sequence (P10636 whole entry): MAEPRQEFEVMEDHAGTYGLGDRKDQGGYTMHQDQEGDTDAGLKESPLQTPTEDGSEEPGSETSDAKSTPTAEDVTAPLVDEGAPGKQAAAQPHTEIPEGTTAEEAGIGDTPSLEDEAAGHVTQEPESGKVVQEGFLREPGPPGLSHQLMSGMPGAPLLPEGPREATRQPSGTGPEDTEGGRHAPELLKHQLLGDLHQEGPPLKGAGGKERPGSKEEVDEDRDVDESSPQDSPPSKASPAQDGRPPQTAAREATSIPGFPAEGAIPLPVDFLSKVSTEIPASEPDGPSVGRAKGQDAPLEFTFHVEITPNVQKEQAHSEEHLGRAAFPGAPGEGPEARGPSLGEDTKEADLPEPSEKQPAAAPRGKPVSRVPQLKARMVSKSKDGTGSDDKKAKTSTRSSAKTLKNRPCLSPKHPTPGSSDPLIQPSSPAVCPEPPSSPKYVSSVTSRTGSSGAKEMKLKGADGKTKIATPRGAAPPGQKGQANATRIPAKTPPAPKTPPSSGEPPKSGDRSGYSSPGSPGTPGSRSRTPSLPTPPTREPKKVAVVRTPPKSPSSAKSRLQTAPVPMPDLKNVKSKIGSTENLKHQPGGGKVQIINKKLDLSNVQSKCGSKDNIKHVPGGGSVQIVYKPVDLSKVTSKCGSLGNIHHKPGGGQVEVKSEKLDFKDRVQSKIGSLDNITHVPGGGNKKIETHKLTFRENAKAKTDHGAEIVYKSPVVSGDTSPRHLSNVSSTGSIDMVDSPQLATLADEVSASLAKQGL
T1 sequence (P05067 whole entry): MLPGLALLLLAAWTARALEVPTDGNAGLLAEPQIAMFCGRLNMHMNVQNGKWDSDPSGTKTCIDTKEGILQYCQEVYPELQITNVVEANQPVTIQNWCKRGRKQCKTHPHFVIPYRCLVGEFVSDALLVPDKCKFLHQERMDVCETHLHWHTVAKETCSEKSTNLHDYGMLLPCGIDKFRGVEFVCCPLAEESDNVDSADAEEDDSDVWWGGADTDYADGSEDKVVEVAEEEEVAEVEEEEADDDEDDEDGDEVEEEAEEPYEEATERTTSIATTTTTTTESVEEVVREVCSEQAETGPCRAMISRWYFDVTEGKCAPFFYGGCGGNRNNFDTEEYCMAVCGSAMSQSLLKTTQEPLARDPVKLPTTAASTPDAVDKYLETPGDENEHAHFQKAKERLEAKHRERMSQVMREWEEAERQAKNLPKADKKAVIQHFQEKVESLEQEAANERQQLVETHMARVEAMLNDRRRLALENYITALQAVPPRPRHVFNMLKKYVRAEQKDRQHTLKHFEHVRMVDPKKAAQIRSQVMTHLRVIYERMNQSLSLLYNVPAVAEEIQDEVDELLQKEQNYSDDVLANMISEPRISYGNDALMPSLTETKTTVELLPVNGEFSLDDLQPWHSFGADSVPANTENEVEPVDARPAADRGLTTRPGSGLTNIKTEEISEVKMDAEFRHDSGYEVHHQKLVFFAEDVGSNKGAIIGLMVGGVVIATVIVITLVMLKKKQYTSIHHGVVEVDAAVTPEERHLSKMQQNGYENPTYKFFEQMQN

Structure (SMILES)	pIC50 [1]	inhibition [2] [%]	pIC50 [3]	inhibition [4] [%]	inhibition [5] [%]	inhibition [6] [%]
COc1ccc(-c2ccc(-c3ccc(C=O)s3)s2)cc1	< 5.00	18	< 5.00	0		
N#CC(C#N)=Cc1ccc(-c2ccc(-c3ccc(N(c4ccccc4)c4ccccc4)cc3)c3nsnc23)s1	< 5.00	15	< 5.00	30		
O=c1c(O)c(-c2ccc(O)c(O)c2)oc2c(O)c(O)cc(O)c12 [GOSSYPETIN]	> 5.52		> 5.52			
CN1C(=O)C(=Cc2ccc(-c3ccc(-c4ccc(N(c5ccccc5)c5ccccc5)cc4)s3)s2)C(=O)N(C)C1=O	< 5.00	7	< 5.00	18		
CN(C)c1ccc2nc3ccc(=[N+](C)C)cc-3sc2c1 [METHYLENE BLUE CATION]	6.26					
COc1ccc(-c2cc3c(s2)c2sc(-c4ccc(C=O)s4)cc2n3C(C)(C)C)cc1	6.42		6.54		74	61
CN(C)c1ccc2nc3ccc(N)cc3[s+]c2c1	> 5.52		> 5.52			
COc1ccc(-c2ccc(-c3ccc(C=C(C#N)C#N)s3)s2)cc1	> 6.00	28	< 5.00			78
COc1ccc(-c2cc3c(s2)c2sc(-c4ccc(C=C(C#N)C#N)s4)cc2n3C(C)(C)C)cc1	< 5.00	27	< 5.00	18		
O=C1NC(=O)C(=Cc2ccc(-c3ccc(-c4ccc(N(c5ccccc5)c5ccccc5)cc4)s3)s2)C(=O)N1	< 5.00	12	< 5.00	0		
CC(C)(C)n1c2cc(-c3ccc(N(c4ccccc4)c4ccccc4)cc3)sc2c2sc(-c3ccc(C=O)s3)cc21	< 5.00	15	< 5.00	36		
N#CC(C#N)=Cc1ccc(-c2ccc(-c3ccc(N(c4ccccc4)c4ccccc4)cc3)s2)s1	< 5.00	14	< 5.00	43		
O=Cc1ccc(-c2ccc(-c3ccc4[nH]ccc4c3)s2)s1	< 5.00		5.80	46		
N#C/C(=C\c1ccc(-c2ccc(-c3ccc(N(c4ccccc4)c4ccccc4)cc3)s2)s1)C(N)=O	5.82	29	< 5.00			
O=Cc1ccc(-c2ccc(-c3ccc(N(c4ccccc4)c4ccccc4)cc3)c3nsnc23)s1	< 5.00	11	< 5.00	44		
CC(C)(C)n1c2cc(-c3ccc(N(c4ccccc4)c4ccccc4)cc3)sc2c2sc(-c3ccc(/C=C(\C#N)C(N)=O)s3)cc21	< 5.00	33	< 5.00	36		
COc1ccc(-c2cc3c(s2)c2sc(-c4ccc(/C=C(\C#N)C(N)=O)s4)cc2n3C(C)(C)C)cc1	6.26		6.52			
O=Cc1ccc(-c2ccc(-c3ccc(N(c4ccccc4)c4ccccc4)cc3)s2)s1	5.15	12	< 5.00			
CC(C)(C)n1c2cc(-c3ccc(N(c4ccccc4)c4ccccc4)cc3)sc2c2sc(-c3ccc(C=C(C#N)C#N)s3)cc21	< 5.00	18	< 5.00	16		
CNc1ccc2nc3ccc(N(C)C)cc3[s+]c2c1	> 5.52		> 5.52			
N#C/C(=C\c1ccc(-c2ccc(-c3ccc(N(c4ccccc4)c4ccccc4)cc3)c3nsnc23)s1)C(N)=O	< 5.00	24	< 5.00	46		
N#C/C(=C\c1ccc(-c2ccc(-c3ccc(N(c4ccccc4)c4ccccc4)cc3)s2)s1)C(=O)O	> 6.39		5.77			82
